Assay results of several laboratories.
pIC50: −log10 of the molar value.
HDAC10: Polyamine deacetylase HDAC10 (HDAC10, Homo sapiens, UniProt Q969S8)
CSNK1A1: Casein kinase I isoform alpha (CSNK1A1, Homo sapiens, UniProt P48729)
HDAC7: Histone deacetylase 7 (HDAC7, Homo sapiens, UniProt Q8WUI4)
PLA2G6: 85/88 kDa calcium-independent phospholipase A2 (PLA2G6, Homo sapiens, UniProt O60733)
SLC22A12: Solute carrier family 22 member 12 (SLC22A12, Homo sapiens, UniProt Q96S37)
SLC22A2: Solute carrier family 22 member 2 (SLC22A2, Homo sapiens, UniProt O15244)

For `CN(CCCCCCNC(=O)COc1ccc(C2CCC(=O)NC2=O)cc1)Cc1cn(Cc2ccc(C(=O)NO)cc2)c2ccccc12` (centres unmarked), the pIC50 was 7.92 (HDAC10; enzyme activity, inhibitor, fluorescence).
For `c1ccc(-c2n[nH]cc2-c2ccncn2)nc1`, the pIC50 was under 4.52 (CSNK1A1; enzyme activity, inhibitor, ADP detection).
`O=C(c1ccc(OCCN2CCCCC2)cc1)c1c(-c2ccc(O)cc2)sc2cc(O)ccc12` gave a pIC50 of 4.05 (Angiotensin-converting enzyme (Mus musculus, UniProt P09470); enzyme activity, inhibitor).
The pIC50 of `COc1ccc(N(Cc2csc(-c3ccccc3)n2)C(=O)CCCCCC(=O)NO)cc1` is reported as under 5.00 (HDAC7; enzyme activity, inhibitor).
`O=C(CCCCc1ccc(CO)cc1)C(F)(F)C(F)(F)F` gave a pIC50 of 6.20 (PLA2G6; enzyme activity, inhibitor).
For `Oc1ccn2nc(-c3ccc(F)cc3)c(-c3ccncc3)c2c1`, the pIC50 was 6.08 (CSNK1A1; enzyme activity, inhibitor, ADP detection).
`Fc1ccc(Cc2[nH]nc(-c3ccccn3)c2-c2ccnc3ccccc23)cc1` has a pIC50 of 4.96 (CSNK1A1; enzyme activity, inhibitor, ADP detection).
The pIC50 of `CN(CCCCCCNC(=O)CNc1cccc2c1C(=O)N(C1CCC(=O)NC1=O)C2=O)Cc1cn(Cc2ccc(C(=O)NO)cc2)c2ccccc12` (centres unmarked) is reported as 8.15 (HDAC10; enzyme activity, inhibitor, fluorescence).
`O=C(O)/C=C/c1nccc2c3ccccc3n(Cc3ccc(Br)c4ccccc34)c12` has a pIC50 of 5.52 (SLC22A12; transporter uptake, inhibitor, radiometric).
`c1ccc(-c2n[nH]cc2-c2ccncc2)nc1` has a pIC50 of 5.54 (CSNK1A1; enzyme activity, inhibitor, ADP detection).
For `COc1ccc(N(Cc2nc(-c3ccc(F)cc3)cs2)C(=O)CCCCCC(=O)NO)cc1`, the pIC50 was under 5.00 (HDAC7; enzyme activity, inhibitor).
The pIC50 of `O=C(NS(=O)(=O)c1ccccc1)c1cc2ccccc2n1Cc1ccc(C2CC2)c2ccccc12` is reported as 5.39 (SLC22A12; transporter uptake, inhibitor, radiometric).
`Fc1ccc(-c2nn3cc(F)ccc3c2-c2ccncc2)cc1` has a pIC50 of 5.62 (CSNK1A1; enzyme activity, inhibitor, ADP detection).
`Cc1cc(N)c2ccccc2[n+]1CCCCCCCCCC[n+]1c(C)cc(N)c2ccccc21` gave a pIC50 of 7.05 (SLC22A2; transporter uptake, inhibitor, fluorescence).
The pIC50 of `CC(C)NC(=O)COc1cccc(-c2nc(Nc3ccc4[nH]ncc4c3)c3ccccc3n2)c1` is reported as under 6.00 (SLC22A2; transporter uptake, inhibitor, radiometric; HEK293).
`O=C(NO)c1ccc(Cn2cnc3c(Nc4cccc([N+](=O)[O-])c4)ncnc32)cc1` has a pIC50 of 6.93 (HDAC7; enzyme activity, inhibitor).
`NC(=O)c1nnn(Cc2cc(Cl)c(C(=O)c3ccc(Cl)cc3)c(Cl)c2)c1N` has a pIC50 of 5.42 (Cannabinoid receptor 2 (CNR2, Homo sapiens, UniProt P34972); cAMP, antagonist).
`c1ccc(-c2[nH]ccc2-c2ccnc3ccccc23)nc1` gave a pIC50 of under 4.52 (CSNK1A1; enzyme activity, inhibitor, ADP detection).
For `Fc1ccc(-c2nc3cc(C4CC4)ccn3c2-c2ccncc2)cc1`, the pIC50 was 6.04 (CSNK1A1; enzyme activity, inhibitor, ADP detection).
`CCc1oc2cc(F)c(F)cc2c1C(=O)c1cc(Br)c(O)c(Br)c1` has a pIC50 of 6.61 (SLC22A12; transporter uptake, inhibitor, radiometric; oocytes).
For `Fc1ccc(-c2nn3cccc(F)c3c2-c2ccncc2)cc1`, the pIC50 was 5.26 (CSNK1A1; enzyme activity, inhibitor, ADP detection).
For `O=C(COc1ccc(C2CCC(=O)NC2=O)cc1)NCCCCCCN1CCc2c(c3ccccc3n2Cc2ccc(C(=O)NO)cc2)C1` (centres unmarked), the pIC50 was 7.64 (HDAC10; enzyme activity, inhibitor, fluorescence).
The pIC50 of `O=C(NS(=O)(=O)C1CC1)c1cc2ccccc2n1Cc1ccc(C2CC2)c2ccccc12` is reported as 5.24 (SLC22A12; transporter uptake, inhibitor, radiometric).
For `Nc1ncnc2c1ncn2[C@@H]1O[C@H](CSCC[C@H](N)C(=O)O)[C@@H](O)[C@H]1O`, the pIC50 was 5.68 (Histone-lysine N-methyltransferase SETD2 (SETD2, Homo sapiens, UniProt Q9BYW2); enzyme activity, inhibitor).
With `O=C(O)CCc1nccc2c3ccccc3n(Cc3ccc(Br)c4ccccc34)c12` the pIC50 was 4.86 (SLC22A12; transporter uptake, inhibitor, radiometric).
The pIC50 of `CC(C)(C)c1ccn2nc(-c3ccc(F)cc3)c(-c3ccncc3)c2c1` is reported as 5.06 (CSNK1A1; enzyme activity, inhibitor, ADP detection).
For `Oc1ccccc1-c1n[nH]cc1-c1ccnc2ccccc12`, the pIC50 was 5.51 (CSNK1A1; enzyme activity, inhibitor, ADP detection).
`Fc1ccc(-c2nn3cc(C(F)(F)F)ccc3c2-c2ccncc2)cc1` has a pIC50 of under 4.82 (CSNK1A1; enzyme activity, inhibitor, ADP detection).
`O=C(CCCCc1ccc(CO)cc1)C(F)(F)F` has a pIC50 of 5.96 (PLA2G6; enzyme activity, inhibitor).
